From ChEMBL document CHEMBL3734686, “Synthesis, Photophysical Properties, and Biological Evaluation of trans-Bisthioglycosylated Tetrakis(fluorophenyl)chlorin for Photodynamic Therapy” (J Med Chem, 2015)

Assays:
Lung [1] = assay: Drug uptake in BALB/c mouse lung implanted with mouse 4T1 cells assessed per gram of tissue at 0.18 mg/kg, ip after 6 hrs by HPLC-based fluorescence analysis; format: ADME, organism-based; settings: in vivo
In short: (§1)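 Female BALB/c mice bearing 4T1 thigh tumours received an i.p. dose in ethanol/PEG400/H2O (2/3/5) with 0.1% DMSO, or in saline, and were kept dark until killed. Tissues were weighed (100 mg), homogenised in CH3OH/DMSO/H2O (32/8/1) and centrifuged twice at 2300×g at 4°C. Supernatants were analysed by HPLC with fluorescence detection (λex 404/λem 654 nm or λex 400/λem 666 nm). n = 3 per time point.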

Liver [2] = assay: Drug uptake in BALB/c mouse liver implanted with mouse 4T1 cells assessed per gram of tissue at 0.18 mg/kg, ip after 48 hrs by HPLC-based fluorescence analysis; format: ADME, organism-based; settings: in vivo; in short: as §1
Heart [3] = assay: Drug uptake in BALB/c mouse heart implanted with mouse 4T1 cells assessed per gram of tissue at 0.18 mg/kg, ip after 24 hrs by HPLC-based fluorescence analysis; format: ADME, organism-based; settings: in vivo; in short: as §1
Kidney = assay: Drug uptake in BALB/c mouse kidney implanted with mouse 4T1 cells assessed per gram of tissue at 0.18 mg/kg, ip after 24 hrs by HPLC-based fluorescence analysis; format: ADME, organism-based; settings: in vivo; in short: as §1
Spleen [4] = assay: Drug uptake in BALB/c mouse spleen implanted with mouse 4T1 cells assessed per gram of tissue at 0.18 mg/kg, ip after 12 hrs by HPLC-based fluorescence analysis; format: ADME, organism-based; settings: in vivo
In short: (§2)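 Female BALB/c mice with 4T1 cells (1 × 10^6 in HBSS) implanted in left rear thigh; single i.p. dose, 7 in ethanol/PEG400/H2O (2/3/5) with 0.1% DMSO, mono-L-aspartyl chlorin e6 in saline; kept dark until sacrifice. Tissues washed, frozen, homogenized in CH3OH/DMSO/H2O (32/8/1), centrifuged 2300×g; supernatant analysed by HPLC with fluorescence detection; three animals per time point.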

[5] = Ratio of drug level in tumor to skin in BALB/c mouse implanted with mouse 4T1 cells ip after 24 hrs; settings: in vivo
Lung [6] = assay: Drug uptake in BALB/c mouse lung implanted with mouse 4T1 cells assessed per gram of tissue at 0.18 mg/kg, ip after 12 hrs by HPLC-based fluorescence analysis; format: ADME, organism-based; settings: in vivo; in short: as §1
U-251 = assay: Photocytotoxicity against human U251 cells assessed as cell survival preincubated for 24 hrs followed by irradiation at 16 J/cm2 measured at 24 hrs by WST-8 assay; format: functional, cell-based; settings: U-251, light or radiation study
In short: (§3)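 Cells (5 × 10^3/well) in DMEM with 10% FCS, 24 h at 37°C, 5% CO2; photosensitizer 1–50000 nM (1% DMSO final) for 24 h, washed, fresh medium. Irradiated with 100-W halogen lamp through λ>500 nm or λ>600 nm cutoff filter to 16 J·cm−2; WST-8 absorbance at 450 nm 24 h later, survival normalized to no-drug wells.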

[7] = Drug uptake in BALB/c mouse small intestine implanted with mouse 4T1 cells assessed per gram of tissue at 0.18 mg/kg, ip after 24 hrs by HPLC-based fluorescence analysis; format: ADME, organism-based; settings: in vivo; in short: as §2
Zone of skin = assay: Drug uptake in BALB/c mouse skin implanted with mouse 4T1 cells assessed per gram of tissue at 0.18 mg/kg, ip after 12 hrs by HPLC-based fluorescence analysis; format: ADME, organism-based; settings: in vivo; in short: as §2
Urinary bladder [8] = assay: Drug uptake in BALB/c mouse bladder implanted with mouse 4T1 cells assessed per gram of tissue at 0.18 mg/kg, ip after 12 hrs by HPLC-based fluorescence analysis; format: ADME, organism-based; settings: in vivo; in short: as §1
4T1 [9] = assay: Drug uptake in mouse 4T1 cells implanted in BALB/c mouse assessed per gram of tissue at 0.18 mg/kg, ip after 24 hrs by HPLC-based fluorescence analysis; format: ADME, organism-based; settings: in vivo; in short: as §2
[10] = Photocytotoxicity against human U87 cells assessed as cell survival preincubated for 24 hrs followed by irradiation at 16 J/cm2 measured at 24 hrs by WST-8 assay; format: functional, cell-based, U-87MG ATCC; settings: U-87 MG, light or radiation study; in short: as §3
4T1 [11] = assay: Drug uptake in mouse 4T1 cells implanted in BALB/c mouse assessed per gram of tissue at 0.18 mg/kg, ip after 6 hrs by HPLC-based fluorescence analysis; format: ADME, organism-based; settings: in vivo; in short: as §2
[12] = Drug uptake in BALB/c mouse large intestine implanted with mouse 4T1 cells assessed per gram of tissue at 0.18 mg/kg, ip after 72 hrs by HPLC-based fluorescence analysis; format: ADME, organism-based; settings: in vivo; in short: as §1
[13] = Drug uptake in BALB/c mouse large intestine implanted with mouse 4T1 cells assessed per gram of tissue at 0.18 mg/kg, ip after 6 hrs by HPLC-based fluorescence analysis; format: ADME, organism-based; settings: in vivo; in short: as §1
4T1 [14] = assay: Drug uptake in mouse 4T1 cells implanted in BALB/c mouse assessed per gram of tissue at 0.18 mg/kg, ip after 72 hrs by HPLC-based fluorescence analysis; format: ADME, organism-based; settings: in vivo; in short: as §2
[15] = Drug uptake in BALB/c mouse large intestine implanted with mouse 4T1 cells assessed per gram of tissue at 0.18 mg/kg, ip after 48 hrs by HPLC-based fluorescence analysis; format: ADME, organism-based; settings: in vivo; in short: as §1
Spleen [16] = assay: Drug uptake in BALB/c mouse spleen implanted with mouse 4T1 cells assessed per gram of tissue at 0.18 mg/kg, ip after 6 hrs by HPLC-based fluorescence analysis; format: ADME, organism-based; settings: in vivo; in short: as §2
Plasma = assay: Drug uptake in BALB/c mouse plasma implanted with mouse 4T1 cells at 0.045 mg/kg, ip after 1 to 24 hrs by HPLC analysis; format: ADME, organism-based; settings: in vivo
[17] = Drug uptake in BALB/c mouse large intestine implanted with mouse 4T1 cells assessed per gram of tissue at 0.18 mg/kg, ip after 24 hrs by HPLC-based fluorescence analysis; format: ADME, organism-based; settings: in vivo; in short: as §1
Urinary bladder [18] = assay: Drug uptake in BALB/c mouse bladder implanted with mouse 4T1 cells assessed per gram of tissue at 0.18 mg/kg, ip after 24 hrs by HPLC-based fluorescence analysis; format: ADME, organism-based; settings: in vivo; in short: as §1
Liver [19] = assay: Drug uptake in BALB/c mouse liver implanted with mouse 4T1 cells assessed per gram of tissue at 0.18 mg/kg, ip after 72 hrs by HPLC-based fluorescence analysis; format: ADME, organism-based; settings: in vivo; in short: as §1
Heart [20] = assay: Drug uptake in BALB/c mouse heart implanted with mouse 4T1 cells assessed per gram of tissue at 0.18 mg/kg, ip after 72 hrs by HPLC-based fluorescence analysis; format: ADME, organism-based; settings: in vivo; in short: as §1
Stomach = assay: Drug uptake in BALB/c mouse stomach implanted with mouse 4T1 cells assessed per gram of tissue at 0.18 mg/kg, ip after 6 hrs by HPLC-based fluorescence analysis; format: ADME, organism-based; settings: in vivo; in short: as §2
Muscle tissue = assay: Drug uptake in BALB/c mouse muscle implanted with mouse 4T1 cells assessed per gram of tissue at 0.18 mg/kg, ip after 6 hrs by HPLC-based fluorescence analysis; format: ADME, organism-based; settings: in vivo; in short: as §1
4T1 [21] = assay: Photocytotoxicity against mouse 4T1 cells assessed as cell survival preincubated for 24 hrs followed by irradiation at 16 J/cm2 measured at 24 hrs by WST-8 assay; format: functional, cell-based; settings: 4T1, light or radiation study; in short: as §3
Urinary bladder [22] = assay: Drug uptake in BALB/c mouse bladder implanted with mouse 4T1 cells assessed per gram of tissue at 0.18 mg/kg, ip after 72 hrs by HPLC-based fluorescence analysis; format: ADME, organism-based; settings: in vivo; in short: as §1

Drug uptake (Lung [1]): 70 ng/g
Drug uptake (Liver [2]): 9 ng
Drug uptake (Heart [3]): 6.1 ng/g
Drug uptake (Kidney): 18 ng
Drug uptake (Spleen [4]): 55 ng
Ratio [5]: 60
Drug uptake (Lung [6]): 30 ng
Drug uptake [7]: 39 ng/g
Drug uptake (Zone of skin): 0 ng
Drug uptake (Urinary bladder [8]): 95 ng/g
Drug uptake (4T1 [9]): 3 ng
Drug uptake (4T1 [11]): 5 ng
Drug uptake [12]: 7 ng/g
Drug uptake [13]: 80 ng
Drug uptake (4T1 [14]): 1.8 ng/g
Drug uptake [15]: 17 ng/g
Drug uptake (Spleen [16]): 90 ng/g
Drug uptake (Plasma): Active
Drug uptake [17]: 60 ng/g
Drug uptake (Urinary bladder [18]): 77 ng
Drug uptake (Liver [19]): 14 ng
Drug uptake (Heart [20]): 3.3 ng
Drug uptake (Stomach): 48 ng/g
Drug uptake (Muscle tissue): 2.2 ng
Drug uptake (Urinary bladder [22]): 8 ng
Structure (SMILES): CN1CC2C3=N/C(=C(/c4c(F)c(F)c(S[C@@H]5O[C@H](CO)[C@@H](O)[C@H](O)[C@H]5O)c(F)c4F)C4=N/C(=C(/c5c(F)c(F)c(F)c(F)c5F)c5ccc([nH]5)/C(c5c(F)c(F)c(S[C@@H]6O[C@H](CO)[C@@H](O)[C@H](O)[C@H]6O)c(F)c5F)=C5/C=CC(=N5)C3c3c(F)c(F)c(F)c(F)c3F)C=C4)C2C1 (stereo partly drawn)
EC50 (U-251): 0.5 nM
EC50 [10]: 0.1 nM
EC50 (4T1 [21]): 0.5 nM
